According to ChEMBL document CHEMBL1123232, “Acyl, N-protected alpha-aminoacyl, and peptidyl derivatives as prodrug forms of the alcohol deterrent agent cyanamide” (J Med Chem, 1986):

Experiments:
Format in all cases: functional, organism-based
[1] = tested on: Rattus norvegicus; assay: (§1) Tested for effect on ethanol derived blood Ach levels in rats at 1.0 mmol/kg
Method in brief: (§2)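 Fasted male Sprague-Dawley rats (185-225 g) received a single 1.0 mmol/kg ip dose at zero time, in saline or in 2% aqueous CMC if water-insoluble. Ethanol (2.0 g/kg, ip) was given at 2 or 15 h. Blood from open-chest cardiac puncture 1 h later went into 5 mM sodium azide. Headspace GC in duplicate against an AcH standard curve. Four rats per protocol; mean ± SE.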

[2] = tested on: Rattus norvegicus; assay: as §1; method in brief: as §2; remark: listed apart in the source
[3] = tested on: Rattus norvegicus; assay: Compound was tested for effect on ethanol derived blood Ach levels in rats at administration (pro drug administration of 1.0 mmol/kg) ip; method in brief: as §2
[4] = tested on: Rattus norvegicus; assay: Compound was tested for effect on ethanol derived blood Ach levels in rats at the administrations (pro drug administration of 1.0 mmol/kg) oral(po)
Method in brief: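 A single 1.0 mmol/kg dose was given by stomach tube at zero time to fasted male Sprague-Dawley rats (185-225 g). Ethanol (2.0 g/kg, ip) was given 1 h before sacrifice: blood sampled at 4 h, or over 48 h with ethanol at 1, 4, 11, 23, 35 and 47 h, two rats per time. Cardiac blood went into sodium azide; AcH was measured by headspace GC in duplicate.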

## CC(C)C[C@H](NC(=O)CNC(=O)OCc1ccccc1)C(=O)NC#N
[1]
  Concentration: 1050 µM
[2]
  Concentration: 35 µM

## N#CNC(=O)CNC(=O)c1ccccc1
[1]
  Concentration: 400 µM
[2]
  Concentration: 200 µM

## CC(C)C[C@H](NC(=O)[C@@H]1CCC(=O)N1)C(=O)NC#N
[1]
  Concentration: 200 µM
[2]
  Concentration: 25 µM

## N#CNC(=O)CNC(=O)OCc1ccccc1
[1]
  Concentration: 900 µM
[2]
  Concentration: 35 µM
[3]
  Concentration: 850 µM
[4]
  Concentration: 125 µM

## CCCCCCCCCCCCCCCC(=O)NC#N
[1]
  Concentration: 1600 µM
[2]
  Concentration: 1100 µM
[3]
  Concentration: 1150 µM
[4]
  Concentration: 1300 µM

## N#CNC(=O)[C@H](Cc1ccccc1)NC(=O)[C@@H]1CCC(=O)N1
[1]
  Concentration: 1150 µM
[2]
  Concentration: 150 µM

## N#CNC(=O)C12CC3CC(CC(C3)C1)C2
[1]
  Concentration: 1250 µM
[2]
  Concentration: 75 µM

## CC(C)C[C@H](NC(=O)c1ccccc1)C(=O)NC#N
[1]
  Concentration: 1000 µM
[2]
  Concentration: 300 µM

## CCCC(=O)NC#N
[1]
  Concentration: 1750 µM
[2]
  Concentration: 250 µM

## CCCCCCCCCCCCCCCCCC(=O)NC#N
[1]
  Concentration: 1300 µM
[2]
  Concentration: 600 µM

## N#CNC(=O)c1ccccc1
[1]
  Concentration: 300 µM
[2]
  Concentration: 100 µM

## CC(=O)NC#N
[1]
  Concentration: 250 µM
[2]
  Concentration: 50 µM
[3]
  Concentration: 400 µM
[4]
  Concentration: 350 µM

## N#CN
[1]
  Concentration: 1050 µM
[2]
  Concentration: 225 µM

## CC(C)(C)C(=O)NC#N
[1]
  Concentration: 1200 µM
[2]
  Concentration: 200 µM

## N#CNC(=O)Cc1ccccc1
[1]
  Concentration: 1250 µM
[2]
  Concentration: 1300 µM

## N#CNC(=O)OCc1ccccc1
[1]
  Concentration: 1200 µM
[2]
  Concentration: 50 µM

## N#CNC(=O)C1CCC(=O)N1C(=O)OCc1ccccc1 (stereo not given)
[1]
  Concentration: 175 µM
[2]
  Concentration: 35 µM
